Values joined by “and” are separate entries in the source; they are usually repeats but may differ in a detail not shown here. Equal entries are not always repeated.
How the values were obtained:
HEK-293T = assay: Multiplex assay against HEK293T; format: toxicity, cell-based; details: human, number of replicates 2
Procedure, shortened: (§1)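 Compound was added to live cells that had been stained at seeding with Hoechst33342, BioTracker Green Microtubule Cytoskeleton Dye, MitoTracker Red and Annexin V Alexa Fluor 680, and imaging followed on a CQ1 microscope at 37°C and 5% CO2. CellPathfinder machine-learning gating divided cells into Hoechst high-intensity objects or normal cells, normal cells into healthy, pyknosed or fragmented nuclei, and pyknosed cells into mitotic or apoptotic. Tubulin, mitochondrial-mass and membrane-permeability phenotypes are per cents of healthy-nucleus cells.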

U2OS = assay: Multiplex assay against U2OS; format: toxicity, cell-based; details: human, number of replicates 2; procedure, shortened: as §1
[1] = 24 h, 1 µM, compound concentration 1 uM
[2] = 24 h, 10 µM, compound concentration 10 uM
[3] = 48 h, 1 µM, compound concentration 1 uM
[4] = 48 h, 10 µM, compound concentration 10 uM
[5] = 12 h, 1 µM, compound concentration 1 uM
[6] = 12 h, 10 µM, compound concentration 10 uM

COc1ccc(NC(=O)c2ccc(-c3ccc(-c4noc(C)n4)cc3C)cc2)cc1OCCN(C)C.Cl
Population Tubulin-Different-Phenotype (%) (HEK-293T; [1]): 66% and 62%
Total Cell Count (HEK-293T; [1]): 768 and 603
Population Apoptotic (%) (HEK-293T; [2]): 82% and 89%
Population Fragmented Nuclei (%) (HEK-293T; [2]): 6%
Population Healthy Nuclei (%) (HEK-293T; [2]): 32% and 33%
Population Hoechst High Intensity Objects (%) (HEK-293T; [2]): 23% and 19%
Population Membrane Permeable-Phenotype (%) (HEK-293T; [2]): 6% and 0%
Population Mitochondria Different-Phenotype (%) (HEK-293T; [2]): 74% and 77%
Population Mitotic Cells (%) (HEK-293T; [2]): 17% and 10%
Population Normal (%) (HEK-293T; [2]): 76% and 80%
Population Pyknosed Nuclei (%) (HEK-293T; [2]): 60%
Population Tubulin-Different-Phenotype (%) (HEK-293T; [2]): 74% and 86%
Total Cell Count (HEK-293T; [2]): 296 and 269
Population Apoptotic (%) (HEK-293T; [3]): 43% and 51%
Population Fragmented Nuclei (%) (HEK-293T; [3]): 10% and 8%
Population Healthy Nuclei (%) (HEK-293T; [3]): 84% and 83%
Population Hoechst High Intensity Objects (%) (HEK-293T; [3]): 9% and 10%
Population Membrane Permeable-Phenotype (%) (HEK-293T; [3]): 5%
Population Mitochondria Different-Phenotype (%) (HEK-293T; [3]): 3% and 6%
Population Mitotic Cells (%) (HEK-293T; [3]): 56% and 48%
Population Normal (%) (HEK-293T; [3]): 90% and 89%
Population Pyknosed Nuclei (%) (HEK-293T; [3]): 4% and 8%
Population Tubulin-Different-Phenotype (%) (HEK-293T; [3]): 40% and 41%
Total Cell Count (HEK-293T; [3]): 1630 and 1219
Population Apoptotic (%) (HEK-293T; [4]): 86% and 92%
Population Fragmented Nuclei (%) (HEK-293T; [4]): 8% and 7%
Population Healthy Nuclei (%) (HEK-293T; [4]): 24% and 19%
Population Hoechst High Intensity Objects (%) (HEK-293T; [4]): 28% and 22%
Population Membrane Permeable-Phenotype (%) (HEK-293T; [4]): 3% and 2%
Population Mitochondria Different-Phenotype (%) (HEK-293T; [4]): 72% and 70%
Population Mitotic Cells (%) (HEK-293T; [4]): 13% and 7%
Population Normal (%) (HEK-293T; [4]): 71% and 77%
Population Pyknosed Nuclei (%) (HEK-293T; [4]): 66% and 72%
Population Tubulin-Different-Phenotype (%) (HEK-293T; [4]): 84% and 87%
Total Cell Count (HEK-293T; [4]): 289 and 271
Population Apoptotic (%) (U2OS; [5]): 40% and 45%
Population Healthy Nuclei (%) (U2OS; [5]): 61% and 83%
Population Hoechst High Intensity Objects (%) (U2OS; [5]): 0%
Population Membrane Permeable-Phenotype (%) (U2OS; [5]): 5% and 4%
Population Mitochondria Different-Phenotype (%) (U2OS; [5]): 5% and 13%
Population Mitotic Cells (%) (U2OS; [5]): 60% and 55%
Population Normal (%) (U2OS; [5]): 100%
Population Pyknosed Nuclei (%) (U2OS; [5]): 16% and 11%
Population Tubulin-Different-Phenotype (%) (U2OS; [5]): 36% and 40%
Population Apoptotic (%) (U2OS; [6]): 76% and 60%
Population Fragmented Nuclei (%) (U2OS; [6]): 10% and 23%
Population Healthy Nuclei (%) (U2OS; [6]): 43% and 51%
Population Hoechst High Intensity Objects (%) (U2OS; [6]): 1% and 0%
Population Membrane Permeable-Phenotype (%) (U2OS; [6]): 34% and 30%
Population Mitochondria Different-Phenotype (%) (U2OS; [6]): 67% and 85%
Population Mitotic Cells (%) (U2OS; [6]): 23% and 40%
Population Normal (%) (U2OS; [6]): 98% and 100%
Population Pyknosed Nuclei (%) (U2OS; [6]): 46% and 25%
Population Tubulin-Different-Phenotype (%) (U2OS; [6]): 93% and 100%
Population Apoptotic (%) (U2OS; [1]): 55% and 51%
Population Healthy Nuclei (%) (U2OS; [1]): 55% and 78%
Population Hoechst High Intensity Objects (%) (U2OS; [1]): 2% and 0%
Population Membrane Permeable-Phenotype (%) (U2OS; [1]): 5%
Population Mitochondria Different-Phenotype (%) (U2OS; [1]): 15% and 17%
Population Mitotic Cells (%) (U2OS; [1]): 44% and 48%
Population Normal (%) (U2OS; [1]): 97% and 99%
Population Pyknosed Nuclei (%) (U2OS; [1]): 25% and 15%
Population Tubulin-Different-Phenotype (%) (U2OS; [1]): 35% and 34%
Population Apoptotic (%) (U2OS; [2]): 63% and 86%
Population Fragmented Nuclei (%) (U2OS; [2]): 16% and 6%
Population Healthy Nuclei (%) (U2OS; [2]): 32%
Population Hoechst High Intensity Objects (%) (U2OS; [2]): 0%
Population Membrane Permeable-Phenotype (%) (U2OS; [2]): 58% and 79%
Population Mitochondria Different-Phenotype (%) (U2OS; [2]): 75% and 89%
Population Mitotic Cells (%) (U2OS; [2]): 36% and 13%
Population Normal (%) (U2OS; [2]): 100% and 99%
Population Pyknosed Nuclei (%) (U2OS; [2]): 51% and 61%
Population Tubulin-Different-Phenotype (%) (U2OS; [2]): 100% and 98%
Population Apoptotic (%) (U2OS; [3]): 77% and 72%
Population Fragmented Nuclei (%) (U2OS; [3]): 16% and 7%
Population Healthy Nuclei (%) (U2OS; [3]): 65% and 77%
Population Hoechst High Intensity Objects (%) (U2OS; [3]): 2% and 0%
Population Membrane Permeable-Phenotype (%) (U2OS; [3]): 6%
Population Mitochondria Different-Phenotype (%) (U2OS; [3]): 3% and 12%
Population Mitotic Cells (%) (U2OS; [3]): 22% and 27%
Population Normal (%) (U2OS; [3]): 98% and 100%
Population Pyknosed Nuclei (%) (U2OS; [3]): 18% and 15%
Population Tubulin-Different-Phenotype (%) (U2OS; [3]): 37% and 40%
Population Apoptotic (%) (U2OS; [4]): 95% and 98%
Population Fragmented Nuclei (%) (U2OS; [4]): 21% and 14%
Population Healthy Nuclei (%) (U2OS; [4]): 18% and 6%
Population Hoechst High Intensity Objects (%) (U2OS; [4]): 2% and 1%
Population Membrane Permeable-Phenotype (%) (U2OS; [4]): 85% and 92%
Population Mitochondria Different-Phenotype (%) (U2OS; [4]): 71% and 100%
Population Mitotic Cells (%) (U2OS; [4]): 4% and 1%
Population Normal (%) (U2OS; [4]): 97% and 98%
Population Pyknosed Nuclei (%) (U2OS; [4]): 59% and 79%
Population Tubulin-Different-Phenotype (%) (U2OS; [4]): 100% and 92%

— ChEMBL document CHEMBL5303300, “EUbOPEN Chemogenomics Library - Multiplex” (2023)
